# Activity calls are given as the source filed them. No cut-off for these calls is given here.
# Assays:
# HCT-116 [1] = assay: Antiproliferative activity against human HCT116 p53+/+ cells after 72 hrs by MTS assay; type: functional, cell-based; conditions: HCT-116, 72 h
# In short: (§1)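 Cells allowed to adhere 24 h (1x10⁴/well), then exposed to 0.5-50 μM compound from DMSO stocks (final DMSO ≤0.8% v/v) for 72 h. Viability by MTS bio-reduction to formazan, absorbance 490 nm. IC50 from log(inhibitor) vs response (variable slope) fit, at least three independent experiments; table values mean ± SD of three experiments in duplicate.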
# [2] = molecular target: T1, Tumour suppressor p53/oncoprotein Mdm2 (Homo sapiens) (UniProt P04637+Q00987); assay: Inhibition of MDM2-V2/V1-p53 (unknown origin) interaction expressed in human HCT116 p53-/- cells at 20 uM after 20 hrs by biomolecular fluorescence complementation-based flow cytometric analysis; type: cell-based
# T1 sequence (P04637 whole entry, looked up): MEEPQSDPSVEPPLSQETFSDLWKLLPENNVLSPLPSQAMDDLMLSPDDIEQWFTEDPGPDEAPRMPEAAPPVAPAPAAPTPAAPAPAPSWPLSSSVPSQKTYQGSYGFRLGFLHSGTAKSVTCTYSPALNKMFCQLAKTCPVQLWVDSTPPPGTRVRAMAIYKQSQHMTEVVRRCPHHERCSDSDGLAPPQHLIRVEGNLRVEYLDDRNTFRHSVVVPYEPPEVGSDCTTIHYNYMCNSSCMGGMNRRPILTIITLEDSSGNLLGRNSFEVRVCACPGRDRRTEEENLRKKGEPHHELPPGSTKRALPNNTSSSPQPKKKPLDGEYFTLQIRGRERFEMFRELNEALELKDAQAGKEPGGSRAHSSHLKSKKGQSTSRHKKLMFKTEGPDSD
# T1 sequence (Q00987 whole entry, looked up): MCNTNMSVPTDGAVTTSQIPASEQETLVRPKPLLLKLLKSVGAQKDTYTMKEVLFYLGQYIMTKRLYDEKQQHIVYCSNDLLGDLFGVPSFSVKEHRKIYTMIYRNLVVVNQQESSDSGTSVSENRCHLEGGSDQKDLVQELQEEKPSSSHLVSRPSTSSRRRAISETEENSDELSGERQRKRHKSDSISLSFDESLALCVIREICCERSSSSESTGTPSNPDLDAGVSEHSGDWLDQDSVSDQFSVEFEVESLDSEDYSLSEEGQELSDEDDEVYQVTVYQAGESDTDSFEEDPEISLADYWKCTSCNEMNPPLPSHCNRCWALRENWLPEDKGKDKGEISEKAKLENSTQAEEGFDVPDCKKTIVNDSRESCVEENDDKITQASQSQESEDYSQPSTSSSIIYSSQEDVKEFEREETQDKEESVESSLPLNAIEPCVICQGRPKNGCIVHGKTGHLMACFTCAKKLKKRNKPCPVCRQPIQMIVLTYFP
# In short: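 HCT-116 p53-/- cells cotransfected with 1 µg each of V1-p53 and MDM2-V2 Venus BiFC plasmids by lipofection. Medium replaced 4-6 h later and compound added at 5, 10 or 20 μM, or DMSO, for a further 20 h. Cells detached with accutase; Venus fluorescence by flow cytometry, normalized to DMSO (100%). Mean ± SD of three independent experiments.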
# HCT-116 [3] = assay: Cell cycle arrest in human HCT116 p53+/+ cells assessed as accumulation at G0/G1 phase at IC50 after 48 hrs by propidium iodide staining-based flow cytometric analysis (reference value: 50.48%); type: functional
# HCT-116 [4] = assay: Induction of apoptosis in human HCT116 p53+/+ cells assessed as early apoptotic cells at IC50 after 72 hrs by Annexin V-FITC/7-AAD staining-based flow cytometric analysis relative to control; type: functional
# In short: (§2)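 HCT-116 p53+/+ cells (5x10⁴/well) exposed at IC50 or 2xIC50, or DMSO, for 72 h. Medium and Accutase-detached cells pooled, resuspended in PBS/2% FBS, stained with Annexin V/7-AAD reagent 20 min at room temperature in the dark. Flow cytometry, at least 5000 events per sample; mean ± SD of three independent experiments.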
# HCT-116 [5] = assay: Cell cycle arrest in human HCT116 p53+/+ cells assessed as accumulation at S phase at IC50 after 24 hrs by propidium iodide staining-based flow cytometric analysis (reference value: 37.44%); type: functional
# [6] = molecular target: T1, Tumour suppressor p53/oncoprotein Mdm2 (Homo sapiens); assay: Inhibition of MDM2/p53 interaction in human HCT116 cells assessed as upregulation of p53 protein expression at IC50 after 72 hrs by Western blot analysis; type: cell-based
# HCT-116 [7] = assay: Antiproliferative activity against human HCT116 p53-/- cells after 72 hrs by MTS assay; type: functional, cell-based; conditions: HCT-116, 72 h; in short: as §1
# HCT-116 [8] = assay: Cell cycle arrest in human HCT116 p53+/+ cells assessed as accumulation at S phase at IC50 after 48 hrs by propidium iodide staining-based flow cytometric analysis (reference value: 22.67%); type: functional
# HCT-116 [9] = assay: Induction of apoptosis in human HCT116 p53+/+ cells assessed as increase in early apoptotic cells at 2 times IC50 after 72 hrs by Annexin V-FITC/7-AAD staining-based flow cytometric analysis; type: functional, cell-based; in short: as §2
# CCD-18Co [10] = assay: Cytotoxicity against human CCD-18Co cells at IC80 after 72 hrs by MTS assay relative to control; type: cell-based
# [11] = molecular target: T1, Tumour suppressor p53/oncoprotein Mdm2 (Homo sapiens); assay: Inhibition of MDM2/p53 interaction in human HCT116 cells assessed as downregulation of MDM2 protein expression at IC50 after 72 hrs by Western blot analysis; type: cell-based
# HCT-116 [12] = assay: Cell cycle arrest in human HCT116 p53+/+ cells assessed as accumulation at G2/M phase at IC50 after 24 hrs by propidium iodide staining-based flow cytometric analysis (reference value: 29.07%); type: functional
# HCT-116 [13] = assay: Cytotoxicity against human HCT116 p53+/+ cells at IC50 after 72 hrs by LDH release assay; type: functional, cell-based
# In short: (§3)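 HCT-116 p53+/+ cells treated at IC50 or 2xIC50, or DMSO, for 72 h. Supernatant mixed with LDH assay substrate 10-30 min at room temperature in the dark; absorbance 490 nm, 620 nm reference. LDH release normalized to DMSO control; mean ± SEM of three independent experiments.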
# HCT-116 [14] = assay: Cell cycle arrest in human HCT116 p53+/+ cells assessed as accumulation at G2/M phase at IC50 after 48 hrs by propidium iodide staining-based flow cytometric analysis (reference value: 26.85%); type: functional
# CCD-18Co [15] = assay: Cytotoxicity against human CCD-18Co cells at IC50 after 72 hrs by MTS assay; type: cell-based
# HCT-116 [16] = assay: Cytotoxicity against human HCT116 p53+/+ cells at 2 times IC50 after 72 hrs by LDH release assay relative to control; type: functional; in short: as §3
# HCT-116 [17] = assay: Cell cycle arrest in human HCT116 p53+/+ cells assessed as accumulation at G0/G1 phase at IC50 after 24 hrs by propidium iodide staining-based flow cytometric analysis (reference value: 33.49%); type: functional
# HCT-116 [18] = assay: Synergistic cytotoxicity against human HCT116 p53+/+ cells at IC10 to IC20 after 72 hrs in presence of 5-FU by MTS assay; type: functional, cell-based
# [19] = molecular target: E3 ubiquitin-protein ligase Mdm2 (Homo sapiens) (UniProt Q00987); assay: Inhibition of FAM-tagged p53-based fluorescent probe binding to human His-tagged MDM2 (1 to 118 residues) up to 400 uM after 30 mins by fluorescence polarization assay
# E3 ubiquitin-protein ligase Mdm2 (Homo sapiens), sequence (Q00987 whole entry, looked up, the tested form may be a part): as the sequence (Q00987 whole entry, looked up) above
# In short: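 Recombinant human His-tagged MDM2 (residues 1-118), final 10 nM, preincubated with 5-FAM-labelled p53-based peptidomimetic probe, final 1 nM (Kd 1.4 ± 0.3 nM). Buffer: 100 mM potassium phosphate pH 7.5, 100 μg/ml bovine γ-globulin, 0.02% sodium azide, 0.01% Triton X-100, final 4% DMSO. Incubated 30 min at room temperature with shaking; polarization read at ex 485/em 530 nm. Inhibition calculated against protein+probe and free-probe controls.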
# HCT-116 [20] = assay: Synergistic cytotoxicity against human HCT116 p53+/+ cells at IC50 after 72 hrs in presence of 5-FU by MTS assay; type: functional, cell-based
structure (smiles),measurement,setting,value
O=C1Nc2c(Cl)cccc2[C@]12[C@@H](c1ccccc1)C(c1ccccc1)=NN2c1ccccc1Cl,IC50,HCT-116 [1],> 20 µM
CC(C)(C)C1=NN(c2ccccc2)[C@]2(C(=O)Nc3cc(Cl)ccc32)[C@H]1c1cccc(Cl)c1,IC50,HCT-116 [1],18.4 µM
CC(C)(C)C1=NN(c2ccccc2Cl)[C@]2(C(=O)Nc3c(Cl)cccc32)[C@H]1c1ccccc1,IC50,HCT-116 [1],17.3 µM
COc1ccc(C2=NN(c3ccccc3)[C@]3(C(=O)Nc4c(Cl)cccc43)[C@H]2c2ccccc2)cc1,IC50,HCT-116 [1],15.6 µM
O=C1Nc2cc(Br)ccc2[C@@]12ON=C(c1ccccc1)[C@@H]2c1ccccc1,IC50,HCT-116 [1],35 µM
COc1ccc(C2=NN(c3ccccc3)[C@]3(C(=O)Nc4cc(Br)ccc43)[C@H]2c2ccccc2)cc1,IC50,HCT-116 [1],12.8 µM
O=C1Nc2cc(Cl)ccc2[C@]12[C@@H](c1ccccc1)C(c1ccccc1)=NN2c1ccccc1,IC50,HCT-116 [1],16.7 µM
COc1ccc(C2=NN(c3ccccc3)[C@]3(C(=O)Nc4cc(Cl)ccc43)[C@H]2c2cccc(Cl)c2)cc1,inhibition,[2],Active
same,Activity,HCT-116 [3],54.78%
same,Activity,HCT-116 [4],10%
same,Activity,HCT-116 [5],38.45%
same,IC50,HCT-116 [1],10.9 µM
same,inhibition,[6],Active
same,IC50,HCT-116 [7],11.6 µM
same,Activity,HCT-116 [8],20.35%
same,Activity,HCT-116 [9],Active
same,Activity,CCD-18Co [10],20%
same,inhibition,[11],Active
same,Activity,HCT-116 [12],11.33%
same,Activity,HCT-116 [13],inactive
same,Activity,HCT-116 [14],24.87%
same,Activity,CCD-18Co [15],Non-Toxic
same,fold change (FC),HCT-116 [16],1.5
same,Activity,HCT-116 [17],50.22%
CC(C)(C)C1=NN(c2ccccc2)[C@]2(C(=O)Nc3cc(Cl)ccc32)[C@H]1c1ccccc1,IC50,HCT-116 [1],> 20 µM
O=C1Nc2cc(Cl)c(F)cc2[C@]12[C@@H](c1ccccc1)C(c1ccccc1)=NN2c1ccccc1,IC50,HCT-116 [1],12.4 µM
CC(C)(C)C1=NN(c2ccccc2Cl)[C@]2(C(=O)Nc3ccc(Cl)cc32)[C@H]1c1ccccc1,IC50,HCT-116 [1],> 20 µM
COc1ccc(C2=NO[C@]3(C(=O)Nc4cc(Br)ccc43)[C@H]2c2ccccc2)cc1,IC50,HCT-116 [1],33.4 µM
CC(C)(C)C1=NN(c2ccccc2)[C@]2(C(=O)Nc3ccccc32)[C@H]1c1ccccc1,IC50,HCT-116 [1],> 20 µM
O=C1Nc2cc(Cl)ccc2[C@@]12ON=C(c1ccccc1)[C@@H]2c1ccccc1,IC50,HCT-116 [1],39.8 µM
CC(C)(C)C1=NN(c2ccccc2)[C@]2(C(=O)Nc3cc(Br)ccc32)[C@H]1c1ccccc1,IC50,HCT-116 [1],> 20 µM
O=C1Nc2cc(Br)ccc2[C@]12[C@@H](c1ccccc1)C(c1ccccc1)=NN2c1ccccc1,IC50,HCT-116 [1],15.9 µM
CC(C)(C)C1=NN(c2ccccc2Cl)[C@]2(C(=O)Nc3ccccc32)[C@H]1c1ccccc1,IC50,HCT-116 [1],> 20 µM
O=C1Nc2ccc(Cl)cc2[C@]12[C@@H](c1ccccc1)C(c1ccccc1)=NN2c1ccccc1,IC50,HCT-116 [1],11 µM
CC(C)(C)C1=NN(c2ccccc2)[C@]2(C(=O)Nc3c(Cl)cccc32)[C@H]1c1ccccc1,IC50,HCT-116 [1],13.3 µM
COc1ccc(C2=NN(c3ccccc3)[C@]3(C(=O)Nc4ccc(Cl)cc43)[C@H]2c2ccccc2)cc1,IC50,HCT-116 [1],10.6 µM
CC(C)(C)C1=NN(c2ccccc2)[C@]2(C(=O)Nc3ccc(Cl)cc32)[C@H]1c1ccccc1,IC50,HCT-116 [1],17 µM
O=C1Nc2c(Cl)cccc2[C@]12[C@@H](c1ccccc1)C(c1ccccc1)=NN2c1ccccc1,IC50,HCT-116 [1],16.6 µM
O=C1Nc2ccccc2[C@]12[C@@H](c1ccccc1)C(c1ccccc1)=NN2c1ccccc1,IC50,HCT-116 [1],> 20 µM
CC(C)(C)C1=NN(c2ccccc2)[C@]2(C(=O)Nc3ccc(Br)cc32)[C@H]1c1ccccc1,IC50,HCT-116 [1],> 20 µM
O=C1Nc2ccc(Br)cc2[C@]12[C@@H](c1ccccc1)C(c1ccccc1)=NN2c1ccccc1,inhibition,[2],Active
same,Activity,HCT-116 [3],62%
same,Activity,HCT-116 [4],10%
same,Activity,HCT-116 [5],38.59%
same,IC50,HCT-116 [1],13.1 µM
same,inhibition,[6],Active
same,IC50,HCT-116 [7],14.2 µM
same,Activity,HCT-116 [8],15.38%
same,Activity,HCT-116 [18],Active
same,Activity,CCD-18Co [10],20%
same,inhibition,[11],Active
same,Activity,HCT-116 [12],19.55%
same,Activity,HCT-116 [13],inactive
same,Activity,HCT-116 [14],15.17%
same,Activity,CCD-18Co [15],Non-Toxic
same,inhibition,[19],inactive
same,Activity,HCT-116 [20],inactive
same,fold change (FC),HCT-116 [16],1.5
same,Activity,HCT-116 [17],41.85%
COc1ccc(C2=NN(c3ccccc3)[C@]3(C(=O)Nc4ccccc43)[C@H]2c2ccccc2)cc1,IC50,HCT-116 [1],11.7 µM

# Source: ChEMBL document CHEMBL4190313, “In vitro targeting of colon cancer cells using spiropyrazoline oxindoles” (Eur J Med Chem, 2017)
